Laboratory results published in ChEMBL document CHEMBL3414472, “Synthesis, SAR, and series evolution of novel oxadiazole-containing 5-lipoxygenase activating protein inhibitors: discovery of 2-[4-(3-{(r)-1-[4-(2-amino-pyrimidin-5-yl)-phenyl]-1-cyclopropyl-ethyl}-[1,2,4]oxadiazol-5-yl)-pyrazol-1-yl]-N,N-dimethyl-acetamide (BI 665915)” (J Med Chem, 2015).
Converted amounts (≈) assume the structure as drawn.

What was measured:
Cynomolgus monkey = experiment: Clearance in cynomolgus monkey at 1 mg/kg, iv and 10 mg/kg, po relative to hepatic blood flow; type: ADME, organism-based, Macaca fascicularis, Liver; conditions: in vivo
Outline: (§1)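 iv 1 mg/kg in 70 % PEG; po 10 mg/kg as suspension in 0.5 % methyl cellulose/0.015 % Tween. Blood sampled at 11 timepoints (0, 5, 15, 30 min, 1, 2, 4, 6, 8, 12, 24 h) per dose; mean of n = 3. Clearance expressed as percent of hepatic blood flow.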

[1] = biological target: Leukotriene B4 receptor 1 (Homo sapiens) (UniProt Q15722); experiment: Inhibition of BLT1 (unknown origin) at 10 uM relative to control
Sequence of Leukotriene B4 receptor 1 (Homo sapiens) (Q15722 whole entry): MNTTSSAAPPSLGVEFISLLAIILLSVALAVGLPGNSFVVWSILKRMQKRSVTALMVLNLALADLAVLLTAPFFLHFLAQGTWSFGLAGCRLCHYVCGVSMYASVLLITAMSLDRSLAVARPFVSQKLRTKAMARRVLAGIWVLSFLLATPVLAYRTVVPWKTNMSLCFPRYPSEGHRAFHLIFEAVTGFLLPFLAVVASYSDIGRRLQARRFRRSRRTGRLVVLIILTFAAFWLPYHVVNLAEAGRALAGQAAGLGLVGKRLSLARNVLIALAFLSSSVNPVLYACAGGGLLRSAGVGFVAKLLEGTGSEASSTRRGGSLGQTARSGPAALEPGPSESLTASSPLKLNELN

[2] = Plasma concentration in C57BL/6 mouse at 100 mg/kg, po after 2 hrs; type: ADME, organism-based; parameters: dose 100 mg/kg, route oral
[3] = Oral bioavailability in rat at 10 mg/kg; type: ADME, organism-based; conditions: in vivo; outline: as §1
Mus musculus [4] = experiment: In vivo inhibition of FLAP in C57BL/6 mouse assessed as LTB4 production in calcimycin-stimulated whole blood at 100 mg/kg, po after 2 hrs by ELISA (reference value: 100 +/- 13.3%); type: functional; parameters: scale not given: the % may be the effect or the level left
[5] = biological target: T1, Leukotriene A-4 hydrolase (Homo sapiens) (UniProt P09960); experiment: Inhibition of LTA4 hydrolase (unknown origin) at 10 uM relative to control
T1 sequence (whole entry): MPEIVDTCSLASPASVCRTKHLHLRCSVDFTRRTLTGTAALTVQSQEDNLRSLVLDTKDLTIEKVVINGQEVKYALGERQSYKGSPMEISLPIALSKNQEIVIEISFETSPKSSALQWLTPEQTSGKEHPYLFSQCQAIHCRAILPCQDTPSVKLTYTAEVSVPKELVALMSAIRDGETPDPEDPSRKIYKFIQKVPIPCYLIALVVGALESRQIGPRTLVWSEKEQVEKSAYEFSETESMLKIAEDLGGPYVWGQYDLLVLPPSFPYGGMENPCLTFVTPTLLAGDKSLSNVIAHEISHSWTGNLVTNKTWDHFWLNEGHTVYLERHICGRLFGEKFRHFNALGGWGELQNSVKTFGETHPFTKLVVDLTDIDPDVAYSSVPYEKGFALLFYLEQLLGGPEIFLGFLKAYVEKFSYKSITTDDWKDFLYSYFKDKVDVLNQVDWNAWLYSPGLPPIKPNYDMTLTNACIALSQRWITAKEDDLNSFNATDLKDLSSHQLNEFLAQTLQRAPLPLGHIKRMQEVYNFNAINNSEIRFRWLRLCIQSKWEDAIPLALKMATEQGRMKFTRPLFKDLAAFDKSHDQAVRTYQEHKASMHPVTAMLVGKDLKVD

[6] = Mean residence time in rat at 1 mg/kg, iv; type: ADME, organism-based; parameters: dose 1 mg/kg, route intravenous; conditions: in vivo; outline: as §1
[7] = biological target: Prostaglandin G/H synthase 1 (Homo sapiens) (UniProt P23219); experiment: Inhibition of cyclooxygenase-1 (unknown origin) at 10 uM relative to control
Sequence of Prostaglandin G/H synthase 1 (Homo sapiens) (P23219 whole entry): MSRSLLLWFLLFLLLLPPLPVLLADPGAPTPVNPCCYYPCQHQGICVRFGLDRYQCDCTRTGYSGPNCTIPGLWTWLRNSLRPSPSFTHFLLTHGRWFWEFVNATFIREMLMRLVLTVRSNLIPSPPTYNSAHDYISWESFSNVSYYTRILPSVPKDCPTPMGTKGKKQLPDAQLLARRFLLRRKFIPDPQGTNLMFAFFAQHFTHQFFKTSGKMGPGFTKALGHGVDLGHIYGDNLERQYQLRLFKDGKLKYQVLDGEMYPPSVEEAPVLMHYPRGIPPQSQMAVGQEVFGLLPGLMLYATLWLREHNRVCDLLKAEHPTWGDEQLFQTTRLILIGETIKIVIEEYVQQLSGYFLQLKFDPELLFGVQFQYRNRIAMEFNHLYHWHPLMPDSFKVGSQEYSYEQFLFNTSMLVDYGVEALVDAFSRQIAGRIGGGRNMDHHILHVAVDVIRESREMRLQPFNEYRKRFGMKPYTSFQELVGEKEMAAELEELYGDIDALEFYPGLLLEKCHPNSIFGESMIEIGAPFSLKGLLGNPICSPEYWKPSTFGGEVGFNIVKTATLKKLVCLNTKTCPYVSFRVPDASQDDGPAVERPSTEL

[8] = Plasma concentration in C57BL/6 mouse at 30 mg/kg, po after 2 hrs; type: ADME, organism-based; parameters: dose 30 mg/kg, route oral
Cytochrome P450 3A4 = Cytochrome P450 3A4 (Homo sapiens, UniProt P08684); experiment: Inhibition of CYP3A4 in human liver microsomes using midazolam as substrate preincubated for 10 mins followed by NADPH addition measured after 6 mins; type: ADME
Sequence of Cytochrome P450 3A4 (P08684 whole entry): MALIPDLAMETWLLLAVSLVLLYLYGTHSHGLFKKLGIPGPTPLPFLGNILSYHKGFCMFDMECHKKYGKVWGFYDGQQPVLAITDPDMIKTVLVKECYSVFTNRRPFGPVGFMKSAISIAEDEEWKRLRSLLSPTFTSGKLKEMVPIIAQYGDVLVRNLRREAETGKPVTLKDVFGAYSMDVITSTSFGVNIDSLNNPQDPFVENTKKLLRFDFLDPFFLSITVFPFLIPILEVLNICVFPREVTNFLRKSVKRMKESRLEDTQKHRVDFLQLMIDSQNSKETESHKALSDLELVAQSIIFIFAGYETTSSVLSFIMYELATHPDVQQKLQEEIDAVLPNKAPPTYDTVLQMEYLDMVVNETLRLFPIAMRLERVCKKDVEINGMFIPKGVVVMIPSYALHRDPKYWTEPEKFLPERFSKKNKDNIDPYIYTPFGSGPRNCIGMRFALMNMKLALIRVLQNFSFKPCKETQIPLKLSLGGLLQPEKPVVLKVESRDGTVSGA
Outline: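 Human liver microsomes (0.05 mg/mL protein) with cocktail substrates: 4 µM diclofenac (2C9), 3 µM dextromethorphan (2D6), 2.5 µM midazolam (3A4). Compound in 0.1 M potassium phosphate pH 7.4 preincubated 10 min at 37 °C; NADPH added, reaction 6 min at 37 °C.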

[9] = Aqueous equilibrium solubility of the compound in crystalline form in citric acid/disodium phosphate buffer at pH 6.8 after 24 hrs of rotation by HPLC analysis; type: physicochemical
Outline: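 Saturated solution of crystalline material in citric acid/disodium phosphate buffer pH 6.8 rotated 24 h; after centrifugation and filtration, dissolved concentration measured by HPLC.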

[10] = Mean residence time in dog at 1 mg/kg, iv; type: ADME, organism-based, Canis lupus familiaris; parameters: dose 1 mg/kg, route intravenous; conditions: in vivo; outline: as §1
[11] = biological target: T2, Arachidonate 5-lipoxygenase-activating protein (Mus musculus, UniProt P30355); experiment: Inhibition of FLAP in calcimycin-stimulated mouse whole blood assessed as inhibition of LTB4 synthesis preincubated for 15 mins followed by calcimycin stimulation measured after 30 mins
T2 sequence (P30355 whole entry): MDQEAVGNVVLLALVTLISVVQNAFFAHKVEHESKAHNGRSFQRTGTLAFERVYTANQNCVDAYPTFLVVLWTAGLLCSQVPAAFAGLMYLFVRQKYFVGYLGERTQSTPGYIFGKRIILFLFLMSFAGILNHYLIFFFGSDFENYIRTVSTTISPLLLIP
Outline: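 Mouse whole blood run by the same protocol as the human whole blood LTB4 assay (compound 15 min at 37 °C, 100 µM final calcimycin 30 min, HTRF LTB4 read-out). Geometric mean (n ≥ 3) of duplicate 8-point curves.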

Mus musculus [12] = experiment: In vivo inhibition of FLAP in C57BL/6 mouse assessed as LTB4 production in calcimycin-stimulated whole blood at 3 mg/kg, po after 2 hrs by ELISA (reference value: 100 +/- 13.3%); type: functional; parameters: scale not given: the % may be the effect or the level left
[13] = biological target: T3, Leukotriene B4 receptor 2 (Homo sapiens) (UniProt Q9NPC1); experiment: Inhibition of BLT2 (unknown origin) at 10 uM relative to control
T3 sequence (whole entry): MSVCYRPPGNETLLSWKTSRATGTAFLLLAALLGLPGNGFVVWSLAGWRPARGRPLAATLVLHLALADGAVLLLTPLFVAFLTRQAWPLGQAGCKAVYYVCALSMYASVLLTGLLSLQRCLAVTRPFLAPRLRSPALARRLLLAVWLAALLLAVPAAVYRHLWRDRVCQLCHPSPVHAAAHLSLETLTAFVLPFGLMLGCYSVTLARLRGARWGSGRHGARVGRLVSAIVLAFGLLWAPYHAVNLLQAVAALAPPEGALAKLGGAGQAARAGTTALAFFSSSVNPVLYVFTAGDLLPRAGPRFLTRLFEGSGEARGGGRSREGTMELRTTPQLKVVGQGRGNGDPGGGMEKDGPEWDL

Mus musculus [14] = experiment: In vivo inhibition of FLAP in C57BL/6 mouse assessed as LTB4 production in calcimycin-stimulated whole blood at 30 mg/kg, po after 2 hrs by ELISA (reference value: 100 +/- 13.3%); type: functional; parameters: scale not given: the % may be the effect or the level left
[15] = Efflux ratio of permeability across human Caco2 cells; type: ADME, cell-based; conditions: Caco-2
Outline: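 Caco-2 cells were seeded at 1-2 x 10^5 cells/cm2 on 0.4 µm PET filter inserts and cultured 10 to 25 days. Compound in HTP-4 transport buffer was added to the apical or basolateral donor side for A-B or B-A transport. Donor and receiver samples were taken up to 2 h and measured by LC/MS/MS. Each value is from duplicate 6-timepoint curves (0 to 2 h).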

## CN(C)C(=O)Cn1cc(-c2nc([C@@](C)(c3ccc(-c4cnc(N)nc4)cc3)C3CC3)no2)cn1 [BI 665915]
Cynomolgus monkey
  CL: 3.6%
[1]
  inhibition: < 50%
[2]
  concentration at 2 h: 152 µM
[3]
  bioavailability: 63%
Mus musculus [4]
  Activity: 5.1%
[5]
  inhibition: < 50%
[6]
  MRT: 3.1 h
[7]
  inhibition: < 50%
[8]
  concentration at 2 h: 20.7 µM
Cytochrome P450 3A4
  IC50: > 30 µM
[9]
  solubility thermodynamic at 24 h: 48 µg/mL (≈ 105 µM)
[10]
  MRT: 23 h
[11]
  IC50: 4.8 µM
Mus musculus [12]
  Activity: 91%
[13]
  inhibition: < 50%
Mus musculus [14]
  Activity: 22.2%
[15]
  efflux ratio: 1.9
